Measurements from ChEMBL document CHEMBL1275468, “Plasmid-mediated qnrB2 and carbapenemase gene bla(KPC-2) carried on the same plasmid in carbapenem-resistant ciprofloxacin-susceptible Enterobacter cloacae isolates” (2008).
Converted amounts (≈) assume the structure as drawn.

Assays:
Type in all cases: functional
[1] = tested on: Enterobacter cloacae; assay: Antimicrobial activity against Enterobacter cloacae isolate 151 containing PFGE genetic clone A expressing qnrB2 and beta-lactamase KPC-2 gene by Etest
[2] = tested on: Enterobacter cloacae; assay: Antimicrobial activity against Enterobacter cloacae isolate 140 containing PFGE genetic clone A expressing beta-lactamase KPC-2 and SHV-12 gene by Etest
[3] = tested on: Escherichia coli; assay: Antimicrobial activity against Escherichia coli T-625 harboring expressing qnrB2 and beta-lactamase KPC-2 and SHV-12 gene by Etest
In short: (§1)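 MIC read by Etest. Strains are E. coli GeneHogs (recA1) transformants. Plasmid DNA from clinical E. cloacae isolates was introduced by electroporation. Transformants were selected on LB agar with 100 μg/ml ampicillin, then PCR-screened for blaKPC, blaSHV and qnr genes.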

[4] = tested on: Escherichia coli; assay: Antimicrobial activity against Escherichia coli T-622 harboring expressing qnrB2 and beta-lactamase KPC-2 and SHV-12 gene by Etest; in short: as §1
[5] = tested on: Enterobacter cloacae; assay: Antimicrobial activity against Enterobacter cloacae isolate 1 containing PFGE genetic clone A expressing qnrB2 and beta-lactamase KPC-2 and SHV-12 gene by Etest
[6] = tested on: Enterobacter cloacae; assay: Antimicrobial activity against Enterobacter cloacae isolate 185 containing PFGE genetic clone A expressing qnrB2 aac(6')-Ib-cr and beta-lactamase KPC-2 and SHV-12 gene by Etest
[7] = tested on: Enterobacter cloacae; assay: Antimicrobial activity against Enterobacter cloacae isolate 649 containing PFGE genetic clone B expressing qnrB2 and beta-lactamase KPC-2 and SHV-12 gene by Etest
[8] = tested on: Enterobacter cloacae; assay: Antimicrobial activity against Enterobacter cloacae isolate 837 containing PFGE genetic clone B expressing qnrB2 and beta-lactamase KPC-2 and SHV-12 gene by Etest
[9] = tested on: Escherichia coli; assay: Antimicrobial activity against Escherichia coli T-781 harboring expressing qnrB2 and beta-lactamase KPC-2 and SHV-12 gene by Etest; in short: as §1
[10] = tested on: Enterobacter cloacae; assay: Antimicrobial activity against Enterobacter cloacae isolate 293 containing PFGE genetic clone A expressing qnrB2 and beta-lactamase KPC-2 and SHV-12 gene by Etest
[11] = tested on: Enterobacter cloacae; assay: Antimicrobial activity against Enterobacter cloacae isolate 781 containing PFGE genetic clone B expressing qnrB2 and beta-lactamase KPC-2 and SHV-12 gene by Etest
[12] = tested on: Enterobacter cloacae; assay: Antimicrobial activity against Enterobacter cloacae isolate 622 containing PFGE genetic clone A expressing qnrB2 and beta-lactamase KPC-2 and SHV-12 gene by Etest
[13] = tested on: Enterobacter cloacae; assay: Antimicrobial activity against Enterobacter cloacae isolate 656 containing PFGE genetic clone A expressing beta-lactamase KPC-2 and SHV-12 gene by Etest
[14] = tested on: Enterobacter cloacae; assay: Antimicrobial activity against Enterobacter cloacae isolate 4469 containing PFGE genetic clone C expressing qnrB2 and beta-lactamase KPC-2 and SHV-12 gene by Etest
[15] = tested on: Enterobacter cloacae; assay: Antimicrobial activity against Enterobacter cloacae isolate 18 containing PFGE genetic clone A expressing qnrB2 and beta-lactamase KPC-2 and SHV-12 gene by Etest
[16] = tested on: Enterobacter cloacae; assay: Antimicrobial activity against Enterobacter cloacae isolate 533 containing PFGE genetic clone A expressing qnrB2 and beta-lactamase KPC-2 and SHV-12 gene by Etest
[17] = tested on: Enterobacter cloacae; assay: Antimicrobial activity against Enterobacter cloacae isolate 658 containing PFGE genetic clone B expressing qnrB2 and beta-lactamase KPC-2 and SHV-12 gene by Etest
[18] = tested on: Enterobacter cloacae; assay: Antimicrobial activity against Enterobacter cloacae isolate 625 containing PFGE genetic clone A expressing qnrB2 and beta-lactamase KPC-2 and SHV-12 gene by Etest
[19] = tested on: Escherichia coli; assay: Antimicrobial activity against Escherichia coli GeneHogs by Etest
In short: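 MIC read by Etest on the plasmid-free electroporation recipient, E. coli GeneHogs (recA1 mutant).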

Compound	MIC [1]	MIC [2]	MIC [3]	MIC [4]	MIC [5]	MIC [6]	MIC [7]	MIC [8]	MIC [9]	MIC [10]	MIC [11]	MIC [12]	MIC [13]	MIC [14]	MIC [15]	MIC [16]	MIC [17]	MIC [18]	MIC [19]
C[C@H]1COc2c(N3CCN(C)CC3)c(F)cc3c(=O)c(C(=O)O)cn1c23.C[C@H]1COc2c(N3CCN(C)CC3)c(F)cc3c(=O)c(C(=O)O)cn1c23.O [LEVOFLOXACIN]	0.5 µg/mL	0.094 µg/mL	0.094 µg/mL	0.023 µg/mL	0.38 µg/mL	0.5 µg/mL	0.75 µg/mL	0.75 µg/mL	0.047 µg/mL	0.75 µg/mL	0.5 µg/mL	0.5 µg/mL	0.5 µg/mL	0.5 µg/mL	0.5 µg/mL	0.38 µg/mL	1 µg/mL	0.5 µg/mL	–
C[C@@H](O)[C@H]1C(=O)N2C(C(=O)O)=C(S[C@@H]3CN[C@H](C(=O)N(C)C)C3)[C@H](C)[C@H]12 [MEROPENEM]	> 32 µg/mL	4 µg/mL (≈ 10.4 µM)	3 µg/mL (≈ 7.82 µM)	3 µg/mL (≈ 7.82 µM)	2 µg/mL (≈ 5.22 µM)	24 µg/mL (≈ 62.6 µM)	4 µg/mL (≈ 10.4 µM)	6 µg/mL (≈ 15.6 µM)	2 µg/mL (≈ 5.22 µM)	8 µg/mL (≈ 20.9 µM)	> 32 µg/mL	8 µg/mL (≈ 20.9 µM)	6 µg/mL (≈ 15.6 µM)	8 µg/mL (≈ 20.9 µM)	> 32 µg/mL	2 µg/mL (≈ 5.22 µM)	24 µg/mL (≈ 62.6 µM)	6 µg/mL (≈ 15.6 µM)	0.016 µg/mL (≈ 0.0417 µM)
CC(C)(O/N=C(\C(=O)N[C@@H]1C(=O)N2C(C(=O)[O-])=C(C[n+]3ccccc3)CS[C@H]12)c1csc(N)n1)C(=O)O [CEFTAZIDIME]	16 µg/mL (≈ 29.3 µM)	≥ 64 µg/mL	32 µg/mL (≈ 58.5 µM)	32 µg/mL (≈ 58.5 µM)	≥ 64 µg/mL	≥ 64 µg/mL	≥ 64 µg/mL	≥ 64 µg/mL	32 µg/mL (≈ 58.5 µM)	≥ 64 µg/mL	≥ 64 µg/mL	≥ 64 µg/mL	≥ 64 µg/mL	≥ 64 µg/mL	≥ 64 µg/mL	≥ 64 µg/mL	≥ 64 µg/mL	≥ 64 µg/mL	≤ 1 µg/mL
C[C@@H](O)[C@H]1C(=O)N2C(C(=O)O)=C(S[C@@H]3CN[C@H](C(=O)Nc4cccc(C(=O)O)c4)C3)[C@H](C)[C@H]12	> 32 µg/mL	> 32 µg/mL	8 µg/mL (≈ 16.8 µM)	8 µg/mL (≈ 16.8 µM)	32 µg/mL (≈ 67.3 µM)	4 µg/mL (≈ 8.41 µM)	16 µg/mL (≈ 33.6 µM)	8 µg/mL (≈ 16.8 µM)	12 µg/mL (≈ 25.2 µM)	> 32 µg/mL	> 32 µg/mL	32 µg/mL (≈ 67.3 µM)	16 µg/mL (≈ 33.6 µM)	> 32 µg/mL	4 µg/mL (≈ 8.41 µM)	24 µg/mL (≈ 50.5 µM)	12 µg/mL (≈ 25.2 µM)	24 µg/mL (≈ 50.5 µM)	0.012 µg/mL (≈ 0.0252 µM)
GENTAMICIN	> 16 µg/mL	> 16 µg/mL	> 16 µg/mL	> 16 µg/mL	> 16 µg/mL	> 16 µg/mL	> 16 µg/mL	> 16 µg/mL	> 16 µg/mL	> 16 µg/mL	> 16 µg/mL	> 16 µg/mL	> 16 µg/mL	> 16 µg/mL	> 16 µg/mL	> 16 µg/mL	> 16 µg/mL	> 16 µg/mL	< 1 µg/mL
NCC[C@H](O)C(=O)N[C@@H]1C[C@H](N)[C@@H](O[C@H]2O[C@H](CN)[C@@H](O)[C@H](O)[C@H]2O)[C@H](O)[C@H]1O[C@H]1O[C@H](CO)[C@@H](O)[C@H](N)[C@H]1O [AMIKACIN]	≤ 2 µg/mL	≤ 2 µg/mL	≤ 2 µg/mL	≤ 2 µg/mL	≤ 2 µg/mL	≤ 2 µg/mL	≤ 2 µg/mL	32 µg/mL (≈ 54.6 µM)	≤ 2 µg/mL	16 µg/mL (≈ 27.3 µM)	≤ 2 µg/mL	≤ 2 µg/mL	≤ 2 µg/mL	≤ 2 µg/mL	≤ 2 µg/mL	≤ 2 µg/mL	≤ 2 µg/mL	≤ 2 µg/mL	≤ 2 µg/mL
C[C@@H](O)[C@H]1C(=O)N2C(C(=O)O)=C(SCCNC=N)C[C@H]12 [IMIPENEM ANHYDROUS]	12 µg/mL (≈ 40.1 µM)	> 32 µg/mL	8 µg/mL (≈ 26.7 µM)	4 µg/mL (≈ 13.4 µM)	16 µg/mL (≈ 53.4 µM)	8 µg/mL (≈ 26.7 µM)	32 µg/mL (≈ 107 µM)	6 µg/mL (≈ 20 µM)	3 µg/mL (≈ 10 µM)	> 32 µg/mL	> 32 µg/mL	24 µg/mL (≈ 80.2 µM)	32 µg/mL (≈ 107 µM)	24 µg/mL (≈ 80.2 µM)	8 µg/mL (≈ 26.7 µM)	4 µg/mL (≈ 13.4 µM)	> 32 µg/mL	16 µg/mL (≈ 53.4 µM)	0.125 µg/mL (≈ 0.418 µM)
C[C@H]1[C@H](NC(=O)/C(=N\OC(C)(C)C(=O)O)c2csc(N)n2)C(=O)N1S(=O)(=O)O [AZTREONAM]	–	–	≥ 64 µg/mL	≥ 64 µg/mL	–	–	–	–	32 µg/mL (≈ 73.5 µM)	–	–	–	–	–	–	–	–	–	≤ 1 µg/mL
CCn1cc(C(=O)O)c(=O)c2ccc(C)nc21 [NALIDIXIC ACID]	16 µg/mL (≈ 68.9 µM)	4 µg/mL (≈ 17.2 µM)	4 µg/mL (≈ 17.2 µM)	2 µg/mL (≈ 8.61 µM)	16 µg/mL (≈ 68.9 µM)	16 µg/mL (≈ 68.9 µM)	16 µg/mL (≈ 68.9 µM)	16 µg/mL (≈ 68.9 µM)	2 µg/mL (≈ 8.61 µM)	16 µg/mL (≈ 68.9 µM)	16 µg/mL (≈ 68.9 µM)	16 µg/mL (≈ 68.9 µM)	16 µg/mL (≈ 68.9 µM)	16 µg/mL (≈ 68.9 µM)	16 µg/mL (≈ 68.9 µM)	16 µg/mL (≈ 68.9 µM)	16 µg/mL (≈ 68.9 µM)	16 µg/mL (≈ 68.9 µM)	2 µg/mL (≈ 8.61 µM)
